In ChEMBL document CHEMBL4396957, “Potent bicyclic inhibitors of malarial cGMP-dependent protein kinase: approaches to combining improvements in cell potency, selectivity and structural novelty” (Bioorg Med Chem Lett, 2019):
The source made the active and inactive calls. The rule behind the calls is not given here.

Columns and labels:
[1] = system: HepG2; test: Cytotoxicity against human HepG2 cells assessed as reduction cell viability incubated for 48 hrs by CellTiter-Glo luminescent cell viability assay; format: cell-based; conditions: hepg2, 48 h
Method in brief: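 HepG2 human liver-derived cells exposed to compound for 48 h in an in vitro viability assay. […]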

[2] = target: Maternal embryonic leucine zipper kinase (Homo sapiens) (UniProt Q14680); test: Inhibition of human MELK at 1 uM relative to control
Chain of Maternal embryonic leucine zipper kinase (Homo sapiens) (Q14680 whole entry, looked up): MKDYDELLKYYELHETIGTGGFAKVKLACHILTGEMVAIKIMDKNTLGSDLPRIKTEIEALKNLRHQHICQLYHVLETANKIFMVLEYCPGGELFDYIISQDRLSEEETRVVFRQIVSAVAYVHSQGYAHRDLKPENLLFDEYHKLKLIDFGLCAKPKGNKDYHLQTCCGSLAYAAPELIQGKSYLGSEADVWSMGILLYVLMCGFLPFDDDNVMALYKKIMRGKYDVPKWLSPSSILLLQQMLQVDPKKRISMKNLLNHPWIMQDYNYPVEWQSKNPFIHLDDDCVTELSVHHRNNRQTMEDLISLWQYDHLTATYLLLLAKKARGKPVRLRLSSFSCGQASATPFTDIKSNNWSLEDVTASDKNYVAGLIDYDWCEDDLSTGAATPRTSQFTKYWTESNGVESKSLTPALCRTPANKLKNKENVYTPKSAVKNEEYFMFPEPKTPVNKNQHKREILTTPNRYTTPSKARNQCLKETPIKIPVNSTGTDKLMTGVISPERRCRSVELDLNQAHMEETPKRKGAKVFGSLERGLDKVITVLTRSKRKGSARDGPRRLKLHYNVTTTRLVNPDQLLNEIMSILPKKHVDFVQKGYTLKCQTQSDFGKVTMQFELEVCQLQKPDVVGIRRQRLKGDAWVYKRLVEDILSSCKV

[3] = target: T1, cGMP-dependent protein kinase 1 (Homo sapiens) (UniProt Q13976); test: Inhibition of recombinant human N-terminal His6-tagged full length PKG1beta expressed in baculovirus infected Sf21 insect cells upto 1 uM relative to control
T1 sequence (whole entry): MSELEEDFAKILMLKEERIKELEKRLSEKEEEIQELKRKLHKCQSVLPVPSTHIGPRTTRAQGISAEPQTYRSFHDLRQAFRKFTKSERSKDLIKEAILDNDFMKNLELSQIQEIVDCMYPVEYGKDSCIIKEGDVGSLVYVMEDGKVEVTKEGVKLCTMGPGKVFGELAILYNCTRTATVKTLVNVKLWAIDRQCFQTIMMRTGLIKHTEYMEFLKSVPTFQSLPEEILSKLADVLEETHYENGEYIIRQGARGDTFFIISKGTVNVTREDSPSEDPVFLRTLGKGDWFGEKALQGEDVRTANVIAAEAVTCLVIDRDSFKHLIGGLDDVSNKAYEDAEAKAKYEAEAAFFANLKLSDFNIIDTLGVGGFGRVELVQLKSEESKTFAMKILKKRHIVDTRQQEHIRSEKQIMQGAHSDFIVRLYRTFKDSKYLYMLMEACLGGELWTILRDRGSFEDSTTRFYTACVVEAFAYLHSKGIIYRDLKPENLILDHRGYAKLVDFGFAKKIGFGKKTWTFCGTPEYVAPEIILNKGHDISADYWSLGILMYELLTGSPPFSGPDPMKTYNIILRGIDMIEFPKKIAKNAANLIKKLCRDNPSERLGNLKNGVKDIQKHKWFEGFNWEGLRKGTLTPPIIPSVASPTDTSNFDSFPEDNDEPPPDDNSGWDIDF

[4] = target: Receptor-interacting serine/threonine-protein kinase 2 (Homo sapiens) (UniProt O43353); test: Inhibition of human RIPK2 at 1 uM relative to control
Chain of Receptor-interacting serine/threonine-protein kinase 2 (Homo sapiens) (O43353 whole entry): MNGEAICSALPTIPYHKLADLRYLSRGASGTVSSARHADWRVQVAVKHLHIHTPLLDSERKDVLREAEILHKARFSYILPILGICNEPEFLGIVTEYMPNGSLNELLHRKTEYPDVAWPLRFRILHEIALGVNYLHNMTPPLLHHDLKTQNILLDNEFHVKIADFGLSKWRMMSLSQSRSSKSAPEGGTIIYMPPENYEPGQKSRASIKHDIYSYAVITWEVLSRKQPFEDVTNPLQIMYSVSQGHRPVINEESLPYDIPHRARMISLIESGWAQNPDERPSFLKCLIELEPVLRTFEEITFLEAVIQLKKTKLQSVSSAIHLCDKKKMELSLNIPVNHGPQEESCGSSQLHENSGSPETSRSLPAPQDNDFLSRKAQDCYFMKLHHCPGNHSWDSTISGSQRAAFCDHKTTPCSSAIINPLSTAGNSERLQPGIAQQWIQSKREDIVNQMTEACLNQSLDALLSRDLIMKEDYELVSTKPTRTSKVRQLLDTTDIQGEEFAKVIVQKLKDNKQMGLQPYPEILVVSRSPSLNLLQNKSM

[5] = target: T1, cGMP-dependent protein kinase 1 (Homo sapiens); test: Inhibition of recombinant human N-terminal His6-tagged full length PKG1alpha expressed in baculovirus infected Sf21 insect cells upto 1 uM relative to control

SMILES	Activity [1]	inhibition [2] [%]	inhibition [3]	inhibition [4] [%]	inhibition [5]
CN1CCN(c2ccn3c(-c4ccnc(N)n4)c(-c4ccc(F)cc4)nc3c2)CC1	Non-Toxic				
CN1CCN(c2ccc3nc(-c4ccc(F)cc4)c(-c4ccnc(N)n4)n3c2)CC1	Toxic				
CN(C)Cc1ccn2c(-c3ccnc(N)n3)c(-c3ccc(F)cc3)nc2c1		> 90	inactive	50 to 90	inactive
CNc1nccc(-c2c(-c3ccc(F)cc3)nc3cc(NCCN(C)C)ccn23)n1		50 to 90	inactive	50 to 90	inactive
CN(C)Cc1ccn2c(-c3ccnc(Nc4ccc(N5CCNCC5)cc4)n3)c(C3CC3)nc2c1		> 90		50 to 90	
